From PubChem BioAssay
Ecoli rRNA inh: reduced GFP signal of wild-type E. coli, primary screen, bacterial rRNA inhibitor project, GFP/RFP fluorescence, OD600, single point; GFP signal change (wild-type ribosome), % (test concentration not listed); E. coli WT GFP vs humanized-ribosome RFP mutants, 24 h; stronger effect = lower value; DMSO median 0, no signal -100; hit rate 1.6% among 350,000;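 active = significant combined selectivity score with lowered wild-type GFP, culture density cut under 30%, mutant RFP and density less affected; inactive = any of these conditions unmet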
RAD54 inh: inhibitors of human RAD54 branch migration, primary screen, biochemical, fluorescence, single point. DNA repair and recombination protein RAD54-like (Homo sapiens), Q92698. RAD54 Holliday junction branch migration, FAM/BHQ fluorescence. inhibition, % at 10.4 µM. hit rate 0.14% among 360,000. AID 602329, 2012;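 active = mean normalized replicate activity at least 40 and at least half of replicates scoring 40 or more; inconclusive = only one of the two criteria met; inactive = mean below 40 and under half of replicates reaching 40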;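 note: 0% = median of neutral control wells and 100% = median of positive control wells; inhibitors cause a drop in the FAM fluorescence signal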
Target sequence (Q92698 whole entry, looked up): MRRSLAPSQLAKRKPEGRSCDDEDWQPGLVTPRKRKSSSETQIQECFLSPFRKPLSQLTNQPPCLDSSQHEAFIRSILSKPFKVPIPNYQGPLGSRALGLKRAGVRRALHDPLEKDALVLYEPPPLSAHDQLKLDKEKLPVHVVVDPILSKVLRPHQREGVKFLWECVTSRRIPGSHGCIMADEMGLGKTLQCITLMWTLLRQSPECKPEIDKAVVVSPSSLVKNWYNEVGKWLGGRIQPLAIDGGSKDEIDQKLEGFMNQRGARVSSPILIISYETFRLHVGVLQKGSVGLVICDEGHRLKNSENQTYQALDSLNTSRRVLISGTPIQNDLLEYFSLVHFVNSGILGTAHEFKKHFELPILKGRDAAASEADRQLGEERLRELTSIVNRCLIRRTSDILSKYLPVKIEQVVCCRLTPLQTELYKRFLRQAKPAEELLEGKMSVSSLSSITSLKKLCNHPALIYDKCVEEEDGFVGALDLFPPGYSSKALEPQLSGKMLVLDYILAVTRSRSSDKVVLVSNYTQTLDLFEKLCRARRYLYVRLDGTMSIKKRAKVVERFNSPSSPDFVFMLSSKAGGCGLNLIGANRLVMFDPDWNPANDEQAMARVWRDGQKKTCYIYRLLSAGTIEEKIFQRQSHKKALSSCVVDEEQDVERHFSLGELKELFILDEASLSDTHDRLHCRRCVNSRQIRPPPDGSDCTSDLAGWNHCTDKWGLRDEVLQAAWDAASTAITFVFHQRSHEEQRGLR
PglD inh: C. jejuni PglD acetyltransferase inhibitors, primary screen, biochemical, DTNB colorimetric, single point | UDP-N-acetylbacillosamine N-acetyltransferase PglD (Campylobacter jejuni) | purified PglD enzyme, DTNB colorimetric CoA detection | inhibition, % at 12.5 µM | hit rate 0.098% among 360,000 | AID 602405, 2012; in the data active = inhibition above about 16%, passing the limit was not always enough; inconclusive = no clear call, values can overlap the other calls
Cneo AK release: Cryptococcus neoformans cell lysis inducers, primary screen, AK release luminescence, single concentration | C. neoformans lysis, adenylate kinase release luminescence, 4 h; normalised: neutral wells 0, clomiphene wells 100 | AID 651654, 2012 | hit rate 0.2% among 360,000 | lysis activity, % at 15 µM;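 active = mean lysis activity across replicates of at least 80%, whatever share of replicates individually reach that level; inactive = mean lysis activity below 80%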
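read-out = cell lysis signal | test system = log-phase Cryptococcus neoformans yeast cells | input = cells at 5 × 10^6 per mL | medium = fresh YPD growth medium | signal = luminescent adenylate kinase detection reagent | timing = 4 h at 37 °C static, read 1 h later | dosing = single dose | controls = Clomiphene as positive lysis control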
RAD52 inh: RAD52 DNA annealing inhibitors, primary screen, biochemical, FRET, single point, set 2 | recombinant RAD52 DNA annealing, FRET fluorescence | hit rate 0.46% among 360,000 | DNA repair protein RAD52 homolog (Homo sapiens), P43351 | inhibition, % at 18.7 µM | AID 651710, 2012;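 active = every replicate showing at least 50% inhibition; inconclusive = mean inhibition at least 50% but not in every replicate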
DNA binding: DNA binding of candidate compounds, dose response, artefact control for RAD54 inhibitor project, biochemical, fluorescence polarization, cherry-pick. shares compounds with RAD54 inh. Acridine orange-DNA displacement, 20 min. AC50, µM (titrated, usually from 35 µM), for the others: at the highest dose activity change, negative = DNA binding. hit rate 8% among 460. AID 651673, 2012;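 active = signal drop giving an AC50 within twice the top valid tested concentration of each sample, actives reach about 35 µM in these data; inactive = activity opposite to expected, plus the rest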;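 note: polarization loss reports compound binding to salmon sperm DNA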
An asterisk follows results filed as active; ? = inconclusive; · = no result given. A selection: hits, their analogues and other compounds. The true share with any hit is near 1.9%.

SMILES | Ecoli rRNA inh | RAD54 inh | PglD inh | Cneo AK release | RAD52 inh | DNA binding
Cc1cc2oc3cc(NCCC4CCCN4C)ccc3c(=O)c2cc1C (stereo not given) | -1.0 | 69.4* | -5.6 | -3.4 | -261.0 | -14.7%
C[C@@H]1CN([C@@H](C)CO)C(=O)c2ccccc2-c2ccccc2CO[C@@H]1CN(C)S(=O)(=O)c1cn(C)cn1 | -1.1 | · | · | · | · | ·
COc1ccc2c3c([nH]c2c1)[C@H](CO)N(C(=O)c1ccccn1)CC31CCN(C(=O)C2CC2)CC1 | 1.7 | · | · | · | · | ·
CCNC1CCC(Nc2ccnc3cc(Cl)ccc23)CC1 (stereo not given) | 10.3 | 54.7* | -5.9 | -0.1 | 12.8 | -2.2%
COc1ccc(C(=O)Nc2ccc3nc(N4CCN(C)CC4)cc(C)c3c2)c(OC)c1 | 12.7 | 51.0* | 2.9 | -10.6 | 31.4 | 6.9%
C[C@@H](NC(=O)C[C@@H]1CC[C@H](NC(=O)CN2CCOCC2)[C@H](CO)O1)c1ccccc1 | 1.6 | -3.0 | 1.6 | -7.0 | -2.6 | ·
Cc1cc(N2CCN(C)CC2)nc2ccc(NC(=S)NCCN3CCc4ccccc4C3)cc12 | -3.7 | 88.9* | 0.4 | 0.5 | 80.6* | 5.4%
O=C(Nc1cc(F)ccc1F)N[C@@H]1CC[C@@H](CCNC(=O)c2cnccn2)O[C@@H]1CO | 3.5 | 5.6 | -0.8 | · | -1.8 | ·
CC(=O)N1CC[C@@H]2[C@H]1c1cc(-c3ccc(C#N)cc3)ccc1N(C)[C@H]2CO | -0.6 | -16.3 | 4.4 | -0.5 | 2.1 | ·
COc1cccc(S(=O)(=O)Nc2ccc3c(c2)[C@H]2C[C@@H](CC(=O)N(C)C)O[C@@H](CO)[C@H]2O3)c1 | 1.5 | 6.2 | -2.5 | 13.4 | 7.6 | ·
Cc1ccc2[nH]c(=O)c3cc(C(=O)NCCN4CCN(C)CC4)sc3c2c1 | 2.0 | 57.3* | -4.8 | 1.7 | 26.1 | -13.3%
CCCCN(C)CCNC(=S)Nc1ccc2nc(N3CCN(CC)CC3)cc(C)c2c1 | -1.0 | 81.2* | -0.1 | -0.4 | 95.3* | 8.7%
Cc1nnc2c(N3CCN(CCO)CC3)nc3ccccc3n12 | 9.3 | ? | -3.5 | -0.1 | 4.6 | -17.5%
CC(NCc1ccc(S(N)(=O)=O)cc1)C(=O)Nc1ccc([N+](=O)[O-])cc1Cl (stereo not given) | 5.8 | · | · | · | -16.6 | ·
Cc1ccc(S(=O)(=O)Nc2ccc3c(c2)C(=O)N([C@H](C)CO)C[C@H](C)[C@H](CN(C)S(=O)(=O)c2ccc(F)cc2)OCCCC[C@H](C)O3)cc1 | -4.2 | -0.5 | -1.3 | -4.7 | -1.8 | ·
C[C@H]1CN([C@@H](C)CO)C(=O)c2cc(NC(=O)Cc3ccccc3)ccc2O[C@@H]1CN(C)Cc1ccccc1 | 1.3 | -4.3 | -1.0 | -53.7 | 6.9 | ·
CN(c1ccccc1)S(=O)(=O)c1ccc(C(=O)Nc2ccncc2)cc1 | -28.4 | 10.0 | -5.5 | 0.5 | -16.0 | ·
O=c1c2ccccc2sc2ccc(NCCCN3CCOCC3)cc12 | -2.5 | 50.8* | 11.6 | -2.5 | -7.1 | -28.9%
COc1cccc2c1-c1c(O)cccc1C2=O | -6.2 | ? | -9.4 | -0.1 | -29.1 | -18.7%
COCC#Cc1cnc2c(c1)C(=O)N([C@H](C)CO)C[C@H](C)[C@@H](CN(C)C(=O)C1CCCCC1)O2 | 2.2 | -0.3 | -3.5 | 1.4 | 8.6 | ·
CN1CCCC1CCNc1ccc2sc3ccccc3c(=O)c2c1 (stereo not given) | -0.9 | 56.3* | -5.8 | -2.4 | -1.6 | -16.1%
CC(=O)Nc1ccc2c(c1)CC(=O)N(C)C[C@H](C)[C@@H](CN(C)C(=O)NC(C)C)O2 | 0.6 | · | · | · | · | ·
CCOC(=O)c1c(NC(C)=O)sc2c(O)c(CN3CCN(CC)CC3)ccc12 | · | 62.1* | 2.0 | -0.3 | · | 23.6%
CCOc1cc2[nH]c(=O)n(Cc3ccc(C(=O)NCCCN4CCC(C)CC4)cc3)c(=O)c2cc1OCC | -1.9 | 59.8* | -4.2 | 2.9 | 48.0 | -9.1%
CCN1CCN(c2cc(C)c3cc(NC(=S)NCCN(C)C)ccc3n2)CC1 | 7.9 | 93.1* | 1.4 | 1.5 | 97.6* | -9.1%
Oc1ccc(Nc2ccnc3cc(Cl)ccc23)cc1 | 10.4 | 58.0* | 6.0 | -0.1 | -4.2 | -11.8%
COc1ccc(C(=O)NNS(=O)(=O)c2ccc(OC)cc2)cc1 | 0.9 | 3.1 | -4.1 | -0.7 | 11.5 | ·
